Data from ChEMBL document CHEMBL5705892, “MK-2206, an allosteric Akt inhibitor, enhances antitumor efficacy by standard chemotherapeutic agents or molecular targeted drugs in vitro and in vivo” (Mol Cancer Ther, 2010).
One block for each compound: values may come before it. The source made the active and inactive calls. The calls are words filed in the database; no cut-off is given here.

Key:
[1] = test system: NCI-H1299; experiment: Antiproliferative activity against human NCI-H1299 cells assessed as reduction in cell proliferation measured after 72 hrs by celltiter-glo assay; assay type: functional, cell-based; conditions: NCI-H1299, 72 h
Outline: (§1)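 Cells in RPMI 1640 with 10% heat-inactivated FBS at 37°C and 5% CO₂ were seeded at 2 to 3 × 10³ per well. […] Growth was read as cellular ATP by CellTiter-Glo.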

[2] = test system: NCI-H292; experiment: Induction of apoptosis in human NCI-H292 cells assessed as increase in caspase-3/7 activity up to 20 umol/L measured after 48 hrs by caspase-glo 3/7 assay; assay type: functional, cell-based; conditions: dose <= 20.0 µmol/L
Outline: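 Caspase-3/7 activity was measured by Caspase-Glo 3/7 and expressed as fold over DMSO vehicle control. The experiment was done twice.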

[3] = test system: NCI-H292; experiment: Antitumor activity against human NCI-H292 cells xenografted in CD-1 mouse assessed as tumor growth suppression at 50 mg/kg, po administered once daily for 5 days per week for 2 weeks and measured twice a week during compound dosing by caliper method; assay type: functional, organism-based
Outline: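 Female CD1-nude mice carried s.c. NCI-H292 cells in Matrigel/PBS and were randomized at 0.2 cm³, n = 5. […] MK-2206 (30% Captisol) was given 2 h later at 120 mg/kg po on days 0, 2, 4, 7, 9, 11, or at 360 mg/kg on days 0 and 7. Control received vehicle. Caliper volume twice weekly.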

[4] = Toxicity in human NCI-H292 cells xenografted CD-1 mouse assessed as death at 50 mg/kg, po administered once daily for 5 days per week for 2 weeks and measured during compound dosing; assay type: organism-based; conditions: in vivo, 336 h
Outline: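 NCI-H292 cells in 50% Matrigel/PBS injected s.c. into flank of female CD1-nude mice; dosing began after 2 wk at mean tumour 0.2 cm³, n = 5/group. […] Body weight and signs monitored; treatment ended day 16.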

[5] = test system: A-431; experiment: Antiproliferative activity against human A-431 cells assessed as reduction in cell proliferation measured after 72 hrs by celltiter-glo assay; assay type: functional, cell-based; conditions: A-431, 72 h; outline: as §1
[6] = test system: HCC827; experiment: Antiproliferative activity against human HCC827 cells assessed as reduction in cell proliferation measured after 72 hrs by celltiter-glo assay; assay type: functional, cell-based; conditions: HCC827, 72 h; outline: as §1
[7] = test system: NCI-H358; experiment: Antiproliferative activity against human NCI-H358 cells assessed as reduction in cell proliferation measured after 72 hrs by celltiter-glo assay; assay type: functional, cell-based; conditions: NCI-H358, 72 h; outline: as §1
[8] = test system: Calu-6; experiment: Antiproliferative activity against human Calu-6 cells assessed as reduction in cell proliferation measured after 72 hrs by celltiter-glo assay; assay type: functional, cell-based; conditions: Calu-6, 72 h; outline: as §1
[9] = test system: Mus musculus; experiment: In vivo inhibition of EGFR in human NCI-H292 cells xenografted mouse assessed as reduction in AKT phosphorylation at S473 residue at 50 mg/kg, po administered as single dose measured after 14 hrs by Western blot analysis; assay type: functional, organism-based
[10] = test system: NCI-H23; experiment: Antiproliferative activity against human NCI-H23 cells assessed as reduction in cell proliferation measured after 72 hrs by celltiter-glo assay; assay type: functional, cell-based; conditions: NCI-H23, 72 h; outline: as §1
[11] = test system: NCI-H292; experiment: Antiproliferative activity against human NCI-H292 cells assessed as reduction in cell proliferation measured after 72 hrs by celltiter-glo assay; assay type: functional, cell-based; conditions: NCI-H292, 72 h; outline: as §1
[12] = test system: Mus musculus; experiment: In vivo inhibition of EGFR in human NCI-H292 cells xenografted mouse assessed as reduction in ERK phosphorylation at T202/Y204 residues at 50 mg/kg, po administered as single dose measured after 14 hrs by Western blot analysis; assay type: functional, organism-based
[13] = Toxicity in human PC-3 cells xenografted CD1 nude mouse assessed as body weight loss at 5 mg/kg, iv relative to control; assay type: organism-based; conditions: in vivo
Outline: (§2)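 Male CD1-nude mice with s.c. PC-3 tumours (50% Matrigel/50% PBS, left flank), randomized at mean 0.2 cm³, n=5/group, treated from 25 d post-implant. Body weight monitored versus vehicle-only controls.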

[14] = test system: PC-3; experiment: Antitumor activity against human PC-3 cells xenografted in CD1 nude mouse assessed as reduction in tumor volume at 5 mg/kg, iv by caliper method; assay type: functional, organism-based
Outline: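 Male CD1-nude mice received s.c. PC-3 cells and were treated from day 25 after implant, at 0.2 cm³, n = 5. Docetaxel (0.73% ethanol in saline) was given at 5 mg/kg i.v. on day 0. MK-2206 (30% Captisol) was given at 120 mg/kg po on days 1, 3, 5, 8, 10, 12. Caliper volume twice weekly.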

[15] = Toxicity in human PC-3 cells xenografted CD1 nude mouse assessed as body weight loss at 5 mg/kg, iv measured on day 15 relative to control; assay type: organism-based; conditions: in vivo, 360 h, time 15 day; outline: as §2
[16] = test system: HCC1954; experiment: Antiproliferative activity against human HCC1954 cells assessed as reduction in cell proliferation measured after 72 hrs by celltiter-glo assay; assay type: functional, cell-based; conditions: HCC1954, 72 h; outline: as §1
[17] = test system: HCC70; experiment: Antiproliferative activity against human HCC70 cells assessed as reduction in cell proliferation measured after 72 hrs by celltiter-glo assay; assay type: functional, cell-based; conditions: HCC70, 72 h; outline: as §1
[18] = test system: MDA-MB-468; experiment: Antiproliferative activity against human MDA-MB-468 cells assessed as reduction in cell proliferation measured after 72 hrs by celltiter-glo assay; assay type: functional, cell-based; conditions: MDA-MB-468, 72 h; outline: as §1
[19] = test system: SK-OV-3; experiment: Antiproliferative activity against human SK-OV-3 cells assessed as reduction in cell proliferation measured after 72 hrs by celltiter-glo assay; assay type: functional, cell-based; conditions: SK-OV-3, 72 h; outline: as §1
[20] = test system: SK-BR-3; experiment: Antiproliferative activity against human SK-BR-3 cells assessed as reduction in cell proliferation measured after 72 hrs by celltiter-glo assay; assay type: functional, cell-based; conditions: SK-BR-3, 72 h; outline: as §1
[21] = target: RAC-alpha serine/threonine-protein kinase (Homo sapiens) (UniProt P31749); experiment: Inhibition of AKT phosphorylation at S473 residue in human HCC70 cells at 10 umol/L measured up to 24 hrs by Western blot analysis; assay type: cell-based; conditions: dose 10.0 µmol/L
Outline: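 HCC70 cells at ~70% confluence were exposed to 10 µmol/L lapatinib, 1 µmol/L MK-2206, or both, for 0, 3, 6, 12 or 24 h. Lysates were prepared in Triton X-100/Tris buffer (pH 7.5) with protease and phosphatase inhibitors. Immunoblots after SDS-PAGE and nitrocellulose transfer were probed for pAkt and pS6.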

[22] = test system: NCI-N87; experiment: Antiproliferative activity against human NCI-N87 cells assessed as reduction in cell proliferation measured after 72 hrs by celltiter-glo assay; assay type: functional, cell-based; conditions: NCI-N87, 72 h; outline: as §1
[23] = test system: SK-OV-3; experiment: Antitumor activity against human SK-OV-3 cells xenografted in CB17/icr SCID mouse assessed as tumor growth inhibition at 100 mg/kg, po administered 5 days per week for 2 weeks and measured twice a week during compound dosing by caliper method; assay type: functional, organism-based
Outline: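 SK-OV-3 cells were implanted s.c. into female C.B-17/ICR-scid mice, which were randomized at 0.13 cm³, n = 5. Lapatinib (water) was given at 100 mg/kg po on days 0–4 and 7–11. MK-2206 (30% Captisol) was given at 60 or 120 mg/kg po on days 0, 2, 4, 7, 9, 11. Tumor volume by calipers twice weekly.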

[24] = test system: HCC70; experiment: Induction of apoptosis in human HCC70 cells assessed as increase in caspase-3/7 activity at 10 umol/L measured after 48 hrs by caspase-glo 3/7 assay relative to control; assay type: functional; conditions: dose 10 µmol/L
Outline: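 HCC70 breast cells were treated for 48 h with MK-2206 (0, 0.03, 0.3, 3 µmol/L), with or without lapatinib (0, 1, 3, 5, 10 µmol/L). Caspase-3/7 activity was read by Caspase-Glo 3/7 luminescence and expressed as fold induction over DMSO-treated control. The experiment was run twice.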

[25] = target: RAC-alpha serine/threonine-protein kinase (Homo sapiens) (UniProt P31749); experiment: Induction of AKT phosphorylation at S473 residue in human NCI-H1703 cells at 0.7 nmol/L measured after 8 hrs by MSD assay; assay type: cell-based; conditions: filed as activator
Outline: (§3)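 Lung cancer cells were seeded at 5 × 10⁴ per well, and carboplatin or gemcitabine was added 24 h after plating. Phospho-Akt induction was then measured.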

[26] = target: RAC-alpha serine/threonine-protein kinase (Homo sapiens) (UniProt P31749); experiment: Induction of AKT phosphorylation at S473 residue in human NCI-H460 cells at 5 nmol/L measured after 8 hrs by MSD assay; assay type: cell-based; conditions: filed as activator; outline: as §3
[27] = target: RAC-alpha serine/threonine-protein kinase (Homo sapiens) (UniProt P31749); experiment: Induction of AKT phosphorylation at S473 residue in human NCI-H1993 cells at 28 nmol/L measured after 8 hrs by MSD assay; assay type: cell-based; conditions: filed as activator; outline: as §3
[28] = Toxicity in human NCI-H460 cells xenografted CD1 nude mouse assessed as body weight loss at 100 mg/kg, iv administered once a week for 2 weeks measured on day 14 to 16; assay type: organism-based; conditions: in vivo, 336 h, time 14-16 day
Outline: (§4)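 Mice with s.c. NCI-H460 xenografts (50% Matrigel/50% PBS, left flank), randomized at mean 0.2 cm³, n=5/group, treatment started 8 d after implant. Gemcitabine 100 mg/kg i.v. in saline on days 0 and 7; vehicle-only controls. Body weight and physical signs monitored throughout.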

[29] = Toxicity in human NCI-H460 cells xenografted CD1 nude mouse assessed as body weight loss at 100 mg/kg, iv administered once a week for 2 weeks measured during compound dosing relative to control; assay type: organism-based; conditions: in vivo, 336 h; outline: as §4
[30] = target: RAC-alpha serine/threonine-protein kinase (Homo sapiens) (UniProt P31749); experiment: Induction of AKT phosphorylation at S473 residue in human NCI-H441cells at 5 nmol/L measured after 4 to 24 hrs by MSD assay; assay type: cell-based; conditions: NCI-H441, time 4-24 hrs; outline: as §3
[31] = target: RAC-alpha serine/threonine-protein kinase (Homo sapiens) (UniProt P31749); experiment: Induction of AKT phosphorylation at S473 residue in human UMC-11 cells at 10 umol/L measured after 4 to 24 hrs by MSD assay; assay type: cell-based; conditions: dose 10.0 µmol/L, time 4-24 hrs
[32] = target: RAC-alpha serine/threonine-protein kinase (Homo sapiens) (UniProt P31749); experiment: Induction of AKT phosphorylation at S473 residue in human NCI-H661 cells at 10 nmol/L measured after 8 hrs by MSD assay; assay type: cell-based; conditions: filed as activator; outline: as §3

Chain of RAC-alpha serine/threonine-protein kinase (Homo sapiens) (P31749 whole entry): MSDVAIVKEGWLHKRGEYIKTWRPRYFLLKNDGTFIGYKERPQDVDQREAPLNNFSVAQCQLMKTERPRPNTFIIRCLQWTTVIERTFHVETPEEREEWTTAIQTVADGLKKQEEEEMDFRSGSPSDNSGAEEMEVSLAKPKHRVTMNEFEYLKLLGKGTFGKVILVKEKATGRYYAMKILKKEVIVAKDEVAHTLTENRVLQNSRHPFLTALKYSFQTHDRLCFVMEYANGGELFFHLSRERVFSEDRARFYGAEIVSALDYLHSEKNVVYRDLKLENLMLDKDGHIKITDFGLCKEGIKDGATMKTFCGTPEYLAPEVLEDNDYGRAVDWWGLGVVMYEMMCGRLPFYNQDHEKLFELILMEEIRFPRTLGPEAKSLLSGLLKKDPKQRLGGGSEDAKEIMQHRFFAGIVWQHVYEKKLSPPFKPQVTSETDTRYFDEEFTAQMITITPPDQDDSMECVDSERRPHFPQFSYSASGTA

SMILES: C#Cc1cccc(Nc2ncnc3cc(OCCOC)c(OCCOC)cc23)c1 [ERLOTINIB]
IC50 [1]: 21.1 µM
Activity [2]: inactive
Activity [3]: Active
Activity [4]: Non-Toxic
IC50 [5]: 1900 nM
IC50 [6]: 20 nM
IC50 [7]: 4.4 µM
IC50 [8]: 35.6 µM
inhibition [9]: inactive
IC50 [10]: 10.6 µM
IC50 [11]: 500 nM
inhibition [12]: Active

SMILES: CC(=O)O[C@@]12CO[C@@H]1C[C@H](O)[C@@]1(C)C(=O)[C@H](O)C3=C(C)[C@@H](OC(=O)[C@H](O)[C@@H](NC(=O)OC(C)(C)C)c4ccccc4)C[C@@](O)([C@@H](OC(=O)c4ccccc4)[C@H]21)C3(C)C [DOCETAXEL ANHYDROUS]
Activity [13]: 4%
Activity [14]: Active
Activity [15]: Non-Toxic

IC50 [16]: 5.5 µM
IC50 [18]: 4.5 µM
IC50 [19]: > 10 µM
IC50 [20]: 30 nM
SMILES: CS(=O)(=O)CCNCc1ccc(-c2ccc3ncnc(Nc4ccc(OCc5cccc(F)c5)c(Cl)c4)c3c2)o1 [LAPATINIB]
IC50 [17]: 3.2 µM
inhibition [21]: inactive
IC50 [22]: 40 nM
TGI [23]: Active
fold change (FC) [24]: ~2

Activity [25]: Active
Activity [26]: Active
Activity [27]: Active
Activity [30]: inactive
Activity [31]: inactive
Activity [32]: Active
SMILES: Nc1ccn([C@@H]2O[C@H](CO)[C@@H](O)C2(F)F)c(=O)n1 [GEMCITABINE]
Activity [28]: Non-Toxic
Activity [29]: 7%
